Measurements published in ChEMBL document CHEMBL1141193, “Design, synthesis, and biological evaluation of hybrid molecules containing alpha-methylene-gamma-butyrolactones and alpha-bromoacryloyl moieties” (J Med Chem, 2005).
Calls of active or inactive are those of the source. The calls are words filed in the database; no cut-off is given here.

Key:
Assay type in all cases: functional, cell-based
K562 = experiment: In vitro antiproliferative against human chronic myelogenous K562 cell line
Method in brief: (§1)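 Exponentially growing cells in RPMI 1640 with 10% FCS, 2 mM L-glutamine, […] and penicillin/streptomycin. Exposed to increasing drug concentrations, diluted from a 1 mg/mL DMSO stock. Cell number per mL was counted by Coulter counter after 48 h, using duplicate cultures per concentration and at least three repeats. IC50 = 50% growth inhibition versus untreated controls, reported as mean ± SE.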

L1210 = experiment: In vitro antiproliferative activity against murine lymphocytic L1210 leukemia cell line; conditions: Mus musculus; method in brief: as §1
PBMC = experiment: In vitro antiproliferative activity against human PBM cell line by MTT assay
Method in brief: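 PBMCs isolated from anticoagulant-treated blood of healthy human donors. Cells were cultured with or without compound for 24 h, and growth was read by MTT dye-reduction assay. IC50 taken from dose-response curves of at least two independent experiments, each in triplicate determinations, as mean ± SE.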

HL-60 [1] = experiment: DNA fragmentation in HL60 cells by ethidium bromide staining at 1 uM for 12 hrs; conditions: Homo sapiens
HL-60 [2] = experiment: Cytochrome c release in HL60 cells by immunoblotting at 1 uM; conditions: Homo sapiens
Method in brief: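 HL-60 cells treated with 1 or 3 µM compound and harvested at 12 h. Cytosolic lysates were immunoblotted with anti-cytochrome c antibody, looking for the 15 kDa band. β-actin served as loading control.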

HL-60 [3] = experiment: PARP hydrolysis in HL60 cells by an immunoblot assay; conditions: Homo sapiens
Method in brief: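 HL-60 cell lysates, equal protein per lane, were run on SDS-PAGE and blotted with an anti-PARP monoclonal antibody to detect PARP cleavage. Etoposide was the positive control.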

HL-60 [4] = experiment: Condensation of chromatin in HL60 cells at 1 uM for 12 hrs; conditions: Homo sapiens
Method in brief: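 HL-60 cells exposed to 1 µM compound for 12 h, then DNA stained with Hoechst 33258. Chromatin condensation and apoptotic bodies were examined by fluorescence microscopy. Apoptotic nuclei were counted quantitatively in triplicate, and the experiment was repeated once.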

HL-60 [5] = experiment: In vitro antiproliferative activity against human HL60 myeloid leukemia cell line by MTT assay

IC50 (K562) [nM] | IC50 (L1210) [nM] | IC50 (HL-60 [5]) [nM] | Structure (SMILES) | IC50 (PBMC) [nM] | Activity (HL-60 [1]) | Activity (HL-60 [2]) | Activity (HL-60 [3]) | Activity (HL-60 [4])
5000 | 4500 | – | C=C(Br)C(=O)Nc1ccc2sc(C(=O)O)cc2c1 | – | – | – | – | –
> 10000 | > 10000 | – | C=C1CC(C)(COc2cc(C(=O)O)n(C)n2)OC1=O (configuration not stated) | – | – | – | – | –
380 | 290 | 360 | C=C(Br)C(=O)Nc1ccc2sc(C(=O)NCCNC(=O)c3cc(OCC4(c5ccc(-c6ccccc6)cc5)CC(=C)C(=O)O4)nn3C)cc2c1 (configuration not stated) | 8610 | Active | Active | Active | Active
5600 | 4300 | – | C=C(Br)C(=O)Nc1ccc2[nH]c(C(=O)O)cc2c1 | – | – | – | – | –
80 | 50 | 110 | C=C(Br)C(=O)Nc1ccc2c(c1)cc(C(=O)NCCNC(=O)c1cc(OCC3(c4ccccc4)CC(=C)C(=O)O3)nn1C)n2C (configuration not stated) | 2520 | Active | Active | Active | Active
1020 | 840 | – | C=C(Br)C(=O)Nc1ccc2sc(C(=O)NCCNC(=O)c3cc(OCC4(C)CC(=C)C(=O)O4)nn3C)cc2c1 (configuration not stated) | – | – | – | – | –
710 | 550 | – | C=C(Br)C(=O)Nc1ccc2oc(C(=O)NCCNC(=O)c3cc(OCC4(c5ccc(Cl)cc5)CC(=C)C(=O)O4)nn3C)cc2c1 (configuration not stated) | – | – | – | – | –
410 | 260 | 290 | C=C(Br)C(=O)Nc1ccc2sc(C(=O)NCCNC(=O)c3cc(OCC4(c5ccc(Cl)cc5)CC(=C)C(=O)O4)nn3C)cc2c1 (configuration not stated) | 6820 | Active | Active | Active | Active
> 10000 | > 10000 | – | C=C1CC(COc2cc(C(=O)O)n(C)n2)(c2ccc(-c3ccccc3)cc2)OC1=O (configuration not stated) | – | – | – | – | –
270 | 290 | – | C=C(Br)C(=O)Nc1ccc2sc(C(=O)NCCNC(=O)c3cc(OCC4(c5ccccc5)CC(=C)C(=O)O4)nn3C)cc2c1 (configuration not stated) | – | – | – | – | –
480 | 360 | – | C=C(Br)C(=O)Nc1ccc2[nH]c(C(=O)NCCNC(=O)c3cc(OCC4(c5ccc(-c6ccccc6)cc5)CC(=C)C(=O)O4)nn3C)cc2c1 (configuration not stated) | – | – | – | – | –
360 | 280 | – | C=C(Br)C(=O)Nc1ccc2c(c1)cc(C(=O)NCCNC(=O)c1cc(OCC3(c4ccc(-c5ccccc5)cc4)CC(=C)C(=O)O3)nn1C)n2C (configuration not stated) | – | – | – | – | –
3370 | 2070 | – | C=C(Br)C(=O)Nc1ccc2c(c1)cc(C(=O)O)n2C | – | – | – | – | –
630 | 850 | – | C=C(Br)C(=O)Nc1ccc2[nH]c(C(=O)NCCNC(=O)c3cc(OCC4(c5ccccc5)CC(=C)C(=O)O4)nn3C)cc2c1 (configuration not stated) | – | – | – | – | –
> 10000 | > 10000 | – | C=C1CC(COc2cc(C(=O)O)n(C)n2)(c2ccccc2)OC1=O (configuration not stated) | – | – | – | – | –
420 | 310 | 270 | C=C(Br)C(=O)Nc1ccc2oc(C(=O)NCCNC(=O)c3cc(OCC4(c5ccccc5)CC(=C)C(=O)O4)nn3C)cc2c1 (configuration not stated) | 5440 | Active | Active | Active | Active
7250 | 2950 | – | C=C(Br)C(=O)Nc1ccc2oc(C(=O)O)cc2c1 | – | – | – | – | –
> 10000 | > 10000 | – | C=C1CC(COc2cc(C(=O)O)n(C)n2)(c2ccc(Cl)cc2)OC1=O (configuration not stated) | – | – | – | – | –
410 | 270 | – | C=C(Br)C(=O)Nc1ccc2oc(C(=O)NCCNC(=O)c3cc(OCC4(c5ccc(-c6ccccc6)cc5)CC(=C)C(=O)O4)nn3C)cc2c1 (configuration not stated) | – | – | – | – | –
